Measurements: paper PMC6060173 (The Lancet. Infectious Diseases, 2018)
Read-outs that look alike come from different tables or passages of the source.

Tests used:
[1] = test system: P falciparum and P vivax field isolates; conditions: ex-vivo; cited from earlier work
Plasmodium vivax [2] = test: Phase 2a single-dose efficacy: crude cure, thick blood smear microscopy; assay type: in vivo
Procedure, shortened: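 P vivax patients (1000–35 000 asexual parasites per μL) received one oral dose of 400, 600 or 800 mg. Crude cure meant clearance of asexual parasites within 7 days with no later recurrence, read by thick smear microscopy without PCR adjustment. It was scored at day 14, and cure at day 28. Rescue treatment was given if parasites remained at day 7. Analysis used ITT and per-protocol populations.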

[3] = Pharmacokinetics in malaria patients; assay type: in vivo, human
Procedure, shortened: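 A further sample was taken on day 5 or 7, depending on day-3 parasitaemia. Later samples were taken on days 10–11, 14, 17–18, 21, 24–25, 28 and 35. Parameters were AUC0-t, AUC0-168, AUC0-inf, Cmax, tmax, t1/2, C168h and λinf.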

Plasmodium vivax [4] = test: Asexual parasite clearance parameters; assay type: in vivo; conditions: P vivax
Procedure, shortened: (§1)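 Parasitaemia was counted by microscopy before one oral dose of the test compound and every 4 h over days 0–3. If two consecutive negative readings were not reached, the stay was extended to 7 days with counts every 6 h until clearance. Clearance kinetics, including lag time before parasite decline, followed WWARN statistical procedures. Kaplan-Meier analyses used a modified ITT population.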

PvDHODH enzyme = conditions: truncated recombinant enzymes; cited from earlier work
Plasmodium falciparum [5] = test: Asexual parasite clearance parameters; assay type: in vivo; conditions: P falciparum
Procedure, shortened: as §1

P falciparum [6] = conditions: for a 60 kg patient; cited from earlier work
[7] = cited from earlier work
P falciparum [8] = conditions: single dose of 400 mg administered 1 day before parasite challenge; cited from earlier work
[9] = Adverse events in malaria patients; assay type: in vivo, human
Procedure, shortened: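 Patients received one oral dose of the test compound in suspension: 400 or 250 mg for P falciparum, and 400, 600 or 800 mg for P vivax. They were kept in clinic with checks every 4 h over days 0–3. Safety follow-up lasted 35 days. Safety was analysed in all patients who received at least one dose.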

[10] = 12-lead and Holter ECG safety analysis in malaria patients; assay type: in vivo, human
Procedure, shortened: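 Adults with uncomplicated malaria (18–70 years, 45–90 kg) received one oral dose of the test compound in suspension, ideally fasted. QT interval was corrected by Fridericia (QTcF) and compared with baseline. PR and QRS intervals were also recorded during the study.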

P. falciparum = test: MIC/MPC estimate from nadir of parasitaemia in recrudescing patients; assay type: in vivo, Plasmodium falciparum; conditions: 400 mg
Plasmodium vivax [11] = test: Gametocytaemia by microscopy; assay type: in vivo; conditions: cohort 2b, P vivax, 600 mg
Procedure, shortened: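 Patients with P vivax malaria received one oral dose of the test compound: 400 mg in cohort 1b or 600 mg in cohort 2b. Gametocytaemia was assessed by microscopy throughout the 28-day follow-up. The measure was conversion from microscopy-negative at the start of treatment to gametocyte-positive.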

Plasmodium falciparum [12] = test: Phase 2a single-dose efficacy: PCR-adjusted ACPR, thick blood smear microscopy; assay type: in vivo; conditions: P falciparum
Procedure, shortened: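 P falciparum patients (1000–35 000 asexual parasites per μL) received one oral dose of 400 or 250 mg. Treatment failure was read by thick blood smear microscopy; the first cohort initially used quantitative PCR. PCR adjustment distinguished recrudescence from new infection. ACPR was scored at days 14 and 28. ITT included all dosed patients; per-protocol excluded those who vomited, took other medication, had protocol violations or lacked data.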

[13] = test system: Plasmodium falciparum DHODH; conditions: cited from earlier work
[14] = test system: P. falciparum Dd2 B2 clone; conditions: dhodh Gly181Cys mutation; cited from earlier work
[15] = cohort 1a (n=13), P falciparum, 400 mg
[16] = cohort 1b (n=5), P vivax, 400 mg
[17] = cohort 2a (n=11), P falciparum, 250 mg
[18] = cohort 2b (n=9), P vivax, 600 mg
[19] = cohort 3b (n=7), P vivax, 800 mg

Compound: Cc1cc(Nc2ccc(C(F)(F)F)nc2)n2nc(C(C)(F)F)nc2n1 [DSM421, reference compound]
- efficacy for P falciparum compared with P vivax [1]: equal efficacy

Compound: Cc1cc(Nc2ccc(S(F)(F)(F)(F)F)cc2)n2nc(C(C)(F)F)nc2n1 [DSM265]
- patients achieving crude cure at day 14 (Plasmodium vivax [2]; P vivax, 400 mg, ITT (five patients)): none
- patients achieving crude cure at day 14 (Plasmodium vivax [2]; P vivax, 400 mg, per-protocol (four patients)): none
- patients achieving crude cure at day 14 (Plasmodium vivax [2]; P vivax, 600 mg, ITT): 33%
- patients achieving crude cure at day 14 (Plasmodium vivax [2]; P vivax, 600 mg, per-protocol): 50%
- patients achieving crude cure at day 14 (Plasmodium vivax [2]; P vivax, 800 mg, ITT): 14%
- patients achieving crude cure at day 14 (Plasmodium vivax [2]; P vivax, 800 mg, per-protocol): 25%
- patients achieving a cure at day 28 (Plasmodium vivax [2]; P vivax, all doses): No patients
- P vivax clearance (Plasmodium vivax [2]; within the first 100 h, doses of 600 mg and 800 mg): 99–100%
- dose proportionality based on Cmax and AUC0-∞ ([3]; P falciparum patients, 250 mg or 400 mg): dose proportional
- dose proportionality of exposure ([3]; P vivax patients, 400 mg to 800 mg): slightly subproportional
- Tmax ([3]; human, plasma, oral, tmax, seen for the other patients): 6 to 8 h
- Profiles with lag (Plasmodium vivax [4]; cohort 1b, 400 mg, 4 profiles analysed): 3
- Profiles with lag (Plasmodium vivax [4]; cohort 2b, 600 mg, 9 profiles analysed): 3
- Profiles with lag (Plasmodium vivax [4]; cohort 3b, 800 mg, 6 profiles analysed): 1
- IC50 for the PvDHODH enzyme relative to PfDHODH (PvDHODH enzyme): two times higher
- Profiles with lag (Plasmodium falciparum [5]; cohort 1a, 400 mg, 8 profiles analysed): 4
- Profiles with lag (Plasmodium falciparum [5]; cohort 2a, 250 mg, 7 profiles analysed): 5
- predicted efficacious single curative dose (P falciparum [6]): 340 mg
- efficacy for P falciparum compared with P vivax [1]: five-times better
- duration of effectiveness (pharmacokinetic profile) ([7]; after a single oral dose in the range of 200–400 mg): more than 8 days
- tolerability ([7]; healthy participants, single doses of ≤1200 mg): generally well tolerated
- protection from infection (P falciparum [8]): complete protection
- patients with headache ([9]; all 45 patients): 40%
- patients with pyrexia ([9]; all 45 patients): 44%
- abnormal haematology laboratory results considered clinically significant ([9]; all patients): No patients
- treatment-related serious adverse events or adverse events leading to study discontinuation ([9]; all patients): no patients
- Adverse event of special interest [9, 15]: 2 (15%) number of patients (%)
- Any adverse event [9, 15]: 10 (77%) number of patients (%)
- Serious adverse event [9, 15]: 0 number of patients (%)
- Severe adverse event [9, 15]: 0 number of patients (%)
- Treatment-related adverse event [9, 15]: 3 (23%) number of patients (%)
- Adverse event of special interest [9, 16]: 0 number of patients (%)
- Any adverse event [9, 16]: 4 (80%) number of patients (%)
- Serious adverse event [9, 16]: 0 number of patients (%)
- Severe adverse event [9, 16]: 1 (20%) number of patients (%)
- Treatment-related adverse event [9, 16]: 1 (20%) number of patients (%)
- Adverse event of special interest [9, 17]: 3 (27%) number of patients (%)
- Any adverse event [9, 17]: 7 (64%) number of patients (%)
- Serious adverse event [9, 17]: 1 (9%) number of patients (%)
- Severe adverse event [9, 17]: 2 (18%) number of patients (%)
- Treatment-related adverse event [9, 17]: 2 (18%) number of patients (%)
- Adverse event of special interest [9, 18]: 1 (11%) number of patients (%)
- Any adverse event [9, 18]: 7 (78%) number of patients (%)
- Serious adverse event [9, 18]: 0 number of patients (%)
- Severe adverse event [9, 18]: 0 number of patients (%)
- Treatment-related adverse event [9, 18]: 0 number of patients (%)
- Adverse event of special interest [9, 19]: 0 number of patients (%)
- Any adverse event [9, 19]: 6 (86%) number of patients (%)
- Serious adverse event [9, 19]: 0 number of patients (%)
- Severe adverse event [9, 19]: 0 number of patients (%)
- Treatment-related adverse event [9, 19]: 0 number of patients (%)
- tolerability ([9]; single oral dose 250-800 mg, all patients): well tolerated
- values for QTcF recorded ([10]; in a few patients): 450 to 500 ms
- QTcF changes from baseline ([10]; more patients with P falciparum than P vivax): 30 to 60 ms
- estimated duration of exposure greater than the minimum parasiticidal concentration (P. falciparum): around 10 days
- patients negative for gametocytaemia at baseline who became positive (Plasmodium vivax [11]): 13%
- patients achieving ACPR at day 28 (Plasmodium falciparum [12]; 250 mg, ITT): 55%
- patients achieving PCR-adjusted ACPR at day 14 (Plasmodium falciparum [12]; 250 mg, ITT): 73%
- patients achieving ACPR at day 28 (Plasmodium falciparum [12]; 250 mg, per-protocol): 60%
- patients achieving PCR-adjusted ACPR at day 14 (Plasmodium falciparum [12]; 250 mg, per-protocol): 80%
- patients achieving PCR-adjusted ACPR at day 14 (Plasmodium falciparum [12]; 400 mg single oral dose, per-protocol): 100%
- patients achieving ACPR at day 28 (Plasmodium falciparum [12]; 400 mg, ITT): 69%
- patients achieving PCR-adjusted ACPR at day 14 (Plasmodium falciparum [12]; 400 mg, ITT): 85%
- patients achieving ACPR at day 28 (Plasmodium falciparum [12]; 400 mg, per-protocol): 89%
- in-vitro selectivity for Plasmodium falciparum DHODH over its human ortholog [13]: very high
- reduction in potency [14]: 26 times
